The values below come from ChEMBL document CHEMBL3576860 (ACS Med Chem Lett, 2015).

Calls of active or inactive are those of the source. No cut-off for these calls is given here.

Usually Ki stands for a dissociation constant, usually derived from enzyme kinetics or from competition with a known ligand. Broadly, the IC50 is the concentration needed to halve the response being measured.

In experiment [1] the target is T1, Neuronal acetylcholine receptor; alpha4/beta2 (Rattus norvegicus, UniProt P09483+P12390). Kind of experiment: Displacement of [3H]epibatidine from rat alpha4beta2 nAChR transfected in HEK293 cell membrane. Type of experiment: cell membranes. A digest of the protocol:
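Rat α4β2, α4β4 or α3β4 subtypes; competition binding against [3H]epibatidine; Ki values; means of 3–5 independent experiments, each run in duplicate.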
(In general: Loss of bound radioactivity is the signal in a displacement assay; it reports binding, not function.)

Experiment [2] deals with Neuronal acetylcholine receptor; alpha4/beta4 (Rattus norvegicus, UniProt P09483+P12392). Kind of experiment: Displacement of [3H]epibatidine from rat alpha4beta4 nAChR transfected in HEK293 cell membrane. Format: cell membranes.
Experiment [3] concerns the target Neuronal acetylcholine receptor subunit alpha-7 (Rattus norvegicus, UniProt Q05941). The experiment is described as follows: Displacement of [3H]MLA from rat alpha7 nAChR transfected in tsA201 cell membrane. Type of experiment: cell membranes.
Experiment [4] deals with Neuronal acetylcholine receptor; alpha3/beta4 (Rattus norvegicus, UniProt P04757+P12392). The experiment is described as follows: Displacement of [3H]epibatidine from rat alpha3beta4 nAChR transfected in HEK293 cell membrane. Format: cell membranes.
In experiment [5] the target is T1, Neuronal acetylcholine receptor; alpha4/beta2. The experiment is described as follows: Antagonist activity at rat alpha4beta2 nAChR expressed in HEK293T cells by FLIPR assay. Type of experiment: cell-based, HEK-293T. A digest of the protocol: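 Fluorescence-based FLIPR membrane potential read-out of receptor function; antagonist mode gives an IC50.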
Experiment [6] addresses Neuronal acetylcholine receptor; alpha3/beta4 (Rattus norvegicus) (UniProt P04757+P12392). Kind of experiment: Agonist activity at rat alpha3beta4 nAChR expressed in HEK293T cells by FLIPR assay. Type of experiment: cell-based. The settings on record: HEK-293T.
For experiment [7], the target named is T2, Neuronal acetylcholine receptor; alpha4/beta2 (Rattus norvegicus) (UniProt P09483+P12390). The experiment is described as follows: Inhibition of rat alpha4beta2 nAChR expressed in Xenopus laevis oocytes assessed as inhibition of 30 uM ACh-induced current at 100 uM by two electrode-electrophysiology method. Format: cell-based. In outline: (§1)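 α4β2-expressing oocytes: compound at 100 μM applied alone to monitor baseline current, then coapplied with 30 μM ACh to assess the ACh-evoked current.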

The test system of another experiment is Mus musculus. Kind of experiment: Antidepressant activity in mouse assessed as total swim distance at 1 to 10 mg/kg, sc by forced swimming test. Format: functional, organism-based. A digest of the protocol:
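Mouse forced swim test; subcutaneous doses of 1, 3 and 10 mg/kg; swimming scored.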

Experiment [8] deals with T1, Neuronal acetylcholine receptor; alpha4/beta2. The experiment is described as follows: Inhibition of rat (alpha4)2(beta2)3 nAChR expressed in Xenopus laevis oocytes assessed as inhibition of 100 uM ACh-induced current by two electrode-electrophysiology method. Type of experiment: cell-based. A digest of the protocol:
(§2)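 Xenopus oocytes injected with α4 and β2 mRNA at ratio 10:1 for (α4)3(β2)2 or 1:10 for (α4)2(β2)3. Peak currents evoked by fixed ACh (1 mM for 10:1, 100 μM for 1:10) are measured with increasing compound concentrations. Concentration–inhibition curves give IC50, with Ki also reported.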

Experiment [9] has the same target. Kind of experiment: Inhibition of rat (alpha4)3(beta2)2 nAChR expressed in Xenopus laevis oocytes assessed as inhibition of 1 mM ACh-induced current by two electrode-electrophysiology method. Type of experiment: cell-based. In outline: as §2
The target of experiment [10] is T2, Neuronal acetylcholine receptor; alpha4/beta2 (Rattus norvegicus). Kind of experiment: Inhibition of rat alpha4beta2 nAChR expressed in Xenopus laevis oocytes assessed as baseline current at 100 uM by two electrode-electrophysiology method. Type of experiment: cell-based. In outline: as §1

Sequence of Neuronal acetylcholine receptor; alpha4/beta4 (P09483 whole entry): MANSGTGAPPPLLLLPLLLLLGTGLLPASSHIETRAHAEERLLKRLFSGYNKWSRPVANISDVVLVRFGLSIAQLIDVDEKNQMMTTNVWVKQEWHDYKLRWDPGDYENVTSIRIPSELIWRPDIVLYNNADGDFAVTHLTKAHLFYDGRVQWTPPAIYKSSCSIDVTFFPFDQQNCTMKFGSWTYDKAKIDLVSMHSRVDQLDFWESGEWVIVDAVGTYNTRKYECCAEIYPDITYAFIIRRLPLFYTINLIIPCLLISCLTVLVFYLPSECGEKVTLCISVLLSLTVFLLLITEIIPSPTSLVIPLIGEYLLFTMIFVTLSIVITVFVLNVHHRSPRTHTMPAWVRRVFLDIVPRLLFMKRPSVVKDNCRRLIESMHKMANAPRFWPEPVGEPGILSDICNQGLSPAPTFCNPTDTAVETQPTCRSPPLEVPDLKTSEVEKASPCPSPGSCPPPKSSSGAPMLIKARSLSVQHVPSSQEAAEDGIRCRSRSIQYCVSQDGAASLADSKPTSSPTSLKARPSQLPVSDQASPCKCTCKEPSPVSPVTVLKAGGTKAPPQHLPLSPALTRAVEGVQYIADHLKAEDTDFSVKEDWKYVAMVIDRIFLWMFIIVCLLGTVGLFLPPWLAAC
Sequence of Neuronal acetylcholine receptor; alpha4/beta4 (P12392 whole entry): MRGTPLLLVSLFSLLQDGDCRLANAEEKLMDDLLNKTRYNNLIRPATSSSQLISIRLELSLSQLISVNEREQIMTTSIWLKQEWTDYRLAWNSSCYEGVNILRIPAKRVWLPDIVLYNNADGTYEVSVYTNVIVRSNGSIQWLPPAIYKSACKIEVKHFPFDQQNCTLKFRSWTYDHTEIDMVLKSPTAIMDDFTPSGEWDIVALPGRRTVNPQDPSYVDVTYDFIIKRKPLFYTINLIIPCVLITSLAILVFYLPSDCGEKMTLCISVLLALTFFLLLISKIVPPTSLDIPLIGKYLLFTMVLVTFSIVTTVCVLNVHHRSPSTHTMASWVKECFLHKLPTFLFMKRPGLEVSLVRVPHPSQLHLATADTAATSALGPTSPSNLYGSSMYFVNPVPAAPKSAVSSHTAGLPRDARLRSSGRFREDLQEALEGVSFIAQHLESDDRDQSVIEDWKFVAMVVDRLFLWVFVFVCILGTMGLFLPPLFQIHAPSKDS
T1 sequence (P09483 whole entry): as the sequence (P09483 whole entry) above
T1 sequence (P12390 whole entry): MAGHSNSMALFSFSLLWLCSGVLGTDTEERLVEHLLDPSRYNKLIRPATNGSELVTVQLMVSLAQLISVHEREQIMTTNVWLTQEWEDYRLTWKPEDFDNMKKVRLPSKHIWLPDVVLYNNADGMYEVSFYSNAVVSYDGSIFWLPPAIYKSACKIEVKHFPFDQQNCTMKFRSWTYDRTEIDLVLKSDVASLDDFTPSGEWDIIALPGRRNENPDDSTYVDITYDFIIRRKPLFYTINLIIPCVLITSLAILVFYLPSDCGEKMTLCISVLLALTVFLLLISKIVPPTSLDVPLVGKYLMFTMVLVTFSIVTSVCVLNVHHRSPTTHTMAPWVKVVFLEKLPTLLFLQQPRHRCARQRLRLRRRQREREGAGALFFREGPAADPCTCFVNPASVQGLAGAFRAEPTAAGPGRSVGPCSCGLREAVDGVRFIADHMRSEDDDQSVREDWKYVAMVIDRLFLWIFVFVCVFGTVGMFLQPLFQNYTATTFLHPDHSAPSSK
Sequence of Neuronal acetylcholine receptor subunit alpha-7 (Q05941 whole entry): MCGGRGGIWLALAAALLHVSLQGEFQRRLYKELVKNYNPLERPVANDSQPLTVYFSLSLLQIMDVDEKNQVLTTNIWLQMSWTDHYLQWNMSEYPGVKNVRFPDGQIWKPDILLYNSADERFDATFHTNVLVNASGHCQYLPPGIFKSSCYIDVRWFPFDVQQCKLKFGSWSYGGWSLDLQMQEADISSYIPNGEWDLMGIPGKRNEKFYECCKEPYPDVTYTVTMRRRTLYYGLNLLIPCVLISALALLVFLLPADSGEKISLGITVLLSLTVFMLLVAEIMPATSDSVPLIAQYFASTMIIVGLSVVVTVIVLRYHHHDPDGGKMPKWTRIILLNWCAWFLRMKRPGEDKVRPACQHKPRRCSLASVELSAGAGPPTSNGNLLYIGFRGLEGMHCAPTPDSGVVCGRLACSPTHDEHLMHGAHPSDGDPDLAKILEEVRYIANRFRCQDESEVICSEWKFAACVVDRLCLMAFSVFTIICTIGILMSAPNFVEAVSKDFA
Sequence of Neuronal acetylcholine receptor; alpha3/beta4 (P04757 whole entry): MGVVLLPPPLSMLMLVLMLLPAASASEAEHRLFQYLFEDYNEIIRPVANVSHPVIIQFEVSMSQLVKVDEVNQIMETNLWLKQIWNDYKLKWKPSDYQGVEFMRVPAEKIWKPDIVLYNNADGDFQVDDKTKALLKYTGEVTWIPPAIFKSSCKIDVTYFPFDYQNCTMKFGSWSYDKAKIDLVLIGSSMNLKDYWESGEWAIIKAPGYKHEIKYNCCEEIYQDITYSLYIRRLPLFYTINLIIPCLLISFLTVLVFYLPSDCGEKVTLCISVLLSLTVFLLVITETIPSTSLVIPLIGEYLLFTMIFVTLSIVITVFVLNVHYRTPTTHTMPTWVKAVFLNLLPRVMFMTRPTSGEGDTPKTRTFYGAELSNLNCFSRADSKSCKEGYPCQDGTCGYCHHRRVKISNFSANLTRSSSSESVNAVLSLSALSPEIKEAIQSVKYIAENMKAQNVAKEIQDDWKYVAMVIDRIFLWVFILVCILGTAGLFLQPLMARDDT
Sequence of Neuronal acetylcholine receptor; alpha3/beta4 (P12392 whole entry): as the sequence (P12392 whole entry) above

Turning to `c1cc2c(cn1)C1CCCN1CC2` (racemic), the inhibitory constant (Ki) amounted to 0.071 µM in experiment [1], 7.2 µM in [2], 500 µM in experiment [3] and 100 µM in experiment [4]. Besides, inhibition in [5] was half-maximal at 0.12 µM (IC50). In experiment [6], the result was inactive.

Turning to `c1cc2c(cn1)[C@@H]1CCCN1CC2`, the Ki in [1] was 3.4 µM; in experiment [2], 100 µM; in experiment [3], more than 300 µM; in [4], 100 µM.

For `c1cc2c(cn1)[C@H]1CCCN1CC2`, the inhibition constant Ki in [2] is 3.7 µM; in experiment [3], 300 µM; in experiment [4], 50 µM; in [8], 0.34 µM; in [9] it was 15 µM. Besides, the inhibition entry in [7] is “Active”. The result in the experiment on Mus musculus was inactive. For the same compound, the IC50 stood at 87 µM in [8] and 135 µM in experiment [9]. The inhibition result in [10] was “inactive”.

Consider `c1cc2c(cn1)CCN1CCCC21` (racemic), for which the Ki in experiment [1] came out at 13 µM; in experiment [2], 100 µM; in experiment [4], 100 µM.
